Where “and” joins values, the source holds several entries; their conditions need not be identical. Equal entries are not always repeated. Calls of active or inactive are those of the source.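 Rule for the calls: active = cell killing with fitted AC50 at or below twice the top valid dose for that sample; inconclusive = flat curve losing 30 to 70% signal, or bad fit; inactive = the rest.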
system: HEK293T viability, CellTiter-Glo ATP luminescence, 72 h; experiment: viability loss in human kidney cells – cell-based, CellTiter-Glo luminescence, dry powder, set 17, cytotoxicity control, dose response (AID 977615); conditions: not given
How it was run: (§1)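 Assay system – HEK293T cells · Quantity – 2000 HEK293T cells seeded per well · Measured by – CellTiter-Glo luminescence of cellular ATP, read at room temperature · Schedule – 24 h attachment, 72 h compound exposure, 37 °C, 5% CO2 · Buffer or medium – DMEM growth medium supplemented with 10% FBS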

SMILES | AC50
COc1ccc(-c2ccc(CN(C)C[C@@H]3Oc4cc(C#C[C@@H](C)O)ccc4S(=O)(=O)N([C@@H](C)CO)C[C@@H]3C)cc2)cc1 | 1580 nM
COc1ccc(-c2ccc3c(c2)O[C@@H](CN(C)Cc2ccc(-c4ccccc4)cc2)[C@@H](C)CN([C@@H](C)CO)S3(=O)=O)cc1 | > 52000 nM (inactive)
C[C@@H](O)C#Cc1ccc2c(c1)O[C@@H](CN(C)Cc1ccc(-c3cccc(Cl)c3)cc1)[C@@H](C)CN([C@@H](C)CO)S2(=O)=O | 2080 nM
COc1cccc(-c2ccc(CN(C)C[C@@H]3Oc4cc(C#C[C@@H](C)O)ccc4S(=O)(=O)N([C@@H](C)CO)C[C@@H]3C)cc2)c1 | 884 nM
Cc1ccccc1-c1ccc(CN(C)C[C@@H]2Oc3cc(C#C[C@@H](C)O)ccc3S(=O)(=O)N([C@@H](C)CO)C[C@@H]2C)cc1 | 1890 nM
C[C@@H](O)C#Cc1ccc2c(c1)O[C@@H](CN(C)Cc1ccc(-c3ccccc3Cl)cc1)[C@@H](C)CN([C@@H](C)CO)S2(=O)=O | 364 nM
Cc1cccc(-c2ccc(CN(C)C[C@@H]3Oc4cc(C#C[C@@H](C)O)ccc4S(=O)(=O)N([C@@H](C)CO)C[C@@H]3C)cc2)c1 | 1530 nM
COc1ccccc1-c1ccc(CN(C)C[C@@H]2Oc3cc(C#C[C@@H](C)O)ccc3S(=O)(=O)N([C@@H](C)CO)C[C@@H]2C)cc1 | 1350 nM
C[C@@H](O)C#Cc1ccc2c(c1)O[C@@H](CN(C)Cc1ccc(-c3ccccc3)cc1)[C@@H](C)CN([C@@H](C)CO)S2(=O)=O | 3610 nM and 2940 nM
C[C@H]1CN([C@@H](C)CO)S(=O)(=O)c2ccc(C#CC(C)(C)O)cc2O[C@H]1CN(C)Cc1ccc(-c2ccccc2)cc1 | 18000 nM
C[C@H](O)C#Cc1ccc2c(c1)O[C@@H](CN(C)Cc1ccc(-c3ccccc3)cc1)[C@H](C)CN([C@H](C)CO)S2(=O)=O | 26100 nM
C[C@H](O)C#Cc1ccc2c(c1)O[C@@H](CN(C)Cc1ccc(-c3ccccc3)cc1)[C@@H](C)CN([C@@H](C)CO)S2(=O)=O | 22000 nM
C[C@H](CO)N1C[C@H](C)[C@H](CN(C)Cc2ccc(-c3ccccc3)cc2)Oc2cc(C#C[C@@H](C)O)ccc2S1(=O)=O | 21700 nM
C[C@H](O)C#Cc1ccc2c(c1)O[C@H](CN(C)Cc1ccc(-c3ccccc3)cc1)[C@@H](C)CN([C@@H](C)CO)S2(=O)=O | 7120 nM
C[C@@H](O)C#Cc1ccc2c(c1)O[C@H](CN(C)Cc1ccc(-c3ccccc3)cc1)[C@@H](C)CN([C@@H](C)CO)S2(=O)=O | 25900 nM
Cc1ccc(-c2ccc(CN(C)C[C@@H]3Oc4cc(C#C[C@@H](C)O)ccc4S(=O)(=O)N([C@@H](C)CO)C[C@@H]3C)cc2)cc1 | 1540 nM
C[C@@H](O)C#Cc1ccc2c(c1)O[C@@H](CN(C)Cc1ccc(-c3ccc(Cl)cc3)cc1)[C@@H](C)CN([C@@H](C)CO)S2(=O)=O | 1260 nM

system: not listed separately; experiment: as above; conditions: HEK293T viability, CellTiter-Glo ATP luminescence, 72 h; at 26 µM (top of the series)
How it was run: as §1

SMILES | activity change, negative = cytotoxic
C[C@@H](O)C#Cc1ccc2c(c1)O[C@@H](CN(C)Cc1cccnc1)[C@@H](C)CN([C@@H](C)CO)S2(=O)=O | 2.11% (inactive)
CNC[C@@H]1Oc2cc(Br)ccc2S(=O)(=O)N([C@@H](C)CO)C[C@@H]1C | -16.1% (inactive)
C[C@H]1CN([C@@H](C)CO)S(=O)(=O)c2ccc(Br)cc2O[C@H]1CN(C)Cc1ccc(-c2ccccc2)cc1 | -0.919% (inactive)
C[C@@H]1CN([C@H](C)CO)S(=O)(=O)c2ccc(C#C[C@@H](C)O)cc2O[C@@H]1CN(C)Cc1ccc(-c2ccccc2)cc1 | 2.1% (inactive)
CO[C@H]1CN(C)C(=O)c2ccc(NC(=O)c3ccc(F)cc3)cc2OC[C@H](C)N(C(=O)c2ccc(F)cc2)C[C@@H]1C | 1.97% (inactive)
C[C@@H]1CN([C@@H](C)CO)S(=O)(=O)c2ccc(C#C[C@@H](C)O)cc2O[C@@H]1CN(C)Cc1ccc(-c2ccccc2)cc1 | -8.45% (inactive)
C[C@@H]1CN([C@H](C)CO)S(=O)(=O)c2ccc(C#C[C@@H](C)O)cc2O[C@H]1CN(C)Cc1ccc(-c2ccccc2)cc1 | -10.1% (inactive)
C[C@@H](O)C#Cc1ccc2c(c1)O[C@@H](CN(C)S(=O)(=O)c1ccc(-c3ccccc3)cc1)[C@@H](C)CN([C@@H](C)CO)S2(=O)=O | -12.1% (inactive)
C[C@@H](O)C#Cc1ccc2c(c1)O[C@@H](CN(C)Cc1ccncc1)[C@@H](C)CN([C@@H](C)CO)S2(=O)=O | -12% (inactive)
C[C@H](O)C#Cc1ccc2c(c1)O[C@H](CN(C)Cc1ccc(-c3ccccc3)cc1)[C@H](C)CN([C@@H](C)CO)S2(=O)=O | -11.3% (inactive)

— PubChem BioAssay AID977615 (Broad Institute, 2014)
